In brackets after ≈: the same amount, converted by molar mass.
Legend:
Type in all cases: functional
Candida albicans [1] = assay: Tested for minimum inhibitory concentration against Candida albicans 124 (Candida albicans) at pH of 4.5.
Summary of the method: (§1)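 Broth microdilution in malt extract broth, initial pH 4.5 or 6.5, with 1×10^3 CFU per 0.2 mL well of thawed stored cultures. Compound stocks were made in 5% DMSO/0.2% Tween 80 and diluted to final 0.05–100 μg/mL. Plates were incubated 48 h at 30 °C and read macroscopically. MIC was the lowest concentration with no detectable growth. Vehicle-only wells served as controls.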

Candida albicans [2] = assay: Tested for minimum inhibitory concentration against Candida albicans 124 (Candida albicans) at pH of 6.5.; summary of the method: as §1
[3] = system: Meyerozyma guilliermondii; assay: Tested for minimum inhibitory concentration against Candida guilliermondii 80 (C.g) at pH of 6.5.; summary of the method: as §1
[4] = system: Meyerozyma guilliermondii; assay: Tested for minimum inhibitory concentration against Candida guilliermondii 80 (C.g) at pH of 4.5.; summary of the method: as §1
Pichia kudriavzevii [5] = assay: Tested for minimum inhibitory concentration against Candida krusei 132 (C.k) at pH of 4.5.; summary of the method: as §1
Pichia kudriavzevii [6] = assay: Tested for minimum inhibitory concentration against Candida krusei 132 (C.k) at pH of 6.5.; summary of the method: as §1
Candida tropicalis [7] = assay: Tested for minimum inhibitory concentration against Candida tropicalis 43 (C.t) at pH of 4.5.; summary of the method: as §1
Candida tropicalis [8] = assay: Tested for minimum inhibitory concentration against Candida tropicalis 43 (C.t) at pH of 6.5.; summary of the method: as §1

| Compound | MIC (Candida albicans [1]) [µg/mL] | MIC (Candida albicans [2]) [µg/mL] | MIC [3] [µg/mL] | MIC [4] [µg/mL] | MIC (Pichia kudriavzevii [5]) [µg/mL] | MIC (Pichia kudriavzevii [6]) [µg/mL] | MIC (Candida tropicalis [7]) [µg/mL] | MIC (Candida tropicalis [8]) [µg/mL] |
| --- | --- | --- | --- | --- | --- | --- | --- | --- |
| CC[C@H](C)[C@H]1C(=O)NCC(=O)N(C)[C@@H](C(C)C)C(=O)N[C@@H](Cc2ccc(OC)cc2)C(=O)N[C@@H](C)C(=O)N[C@H](C)C(=O)N2CCCC[C@H]2C(=O)N(C)[C@@H](C(C)C)C(=O)N[C@@H](C(C)C)C(=O)N(C)[C@@H](CC(=O)O)C(=O)N(C)[C@@H]([C@@H](C)CC)C(=O)N1C | 12.5 (≈ 10.4 µM) | > 100 | > 100 | 50 (≈ 41.8 µM) | > 100 | > 100 | 100 (≈ 83.6 µM) | > 100 |
| CC[C@@H](C)[C@H]1C(=O)NCC(=O)N(C)[C@@H](C(C)C)C(=O)N[C@@H](Cc2ccc(OCc3ccccc3)cc2)C(=O)O[C@H](C)C(=O)N2CCCC[C@H]2C(=O)N(C)[C@@H](C(C)C)C(=O)N[C@@H](C(C)C)C(=O)N(C)[C@@H](CC(=O)O)C(=O)N(C)[C@@H]([C@@H](C)CC)C(=O)N1C | 50 (≈ 41.6 µM) | > 100 | > 100 | > 100 | > 100 | > 100 | > 100 | > 100 |
| CC[C@@H](C)[C@H]1C(=O)NCC(=O)N(C)[C@@H](C(C)C)C(=O)N[C@@H](Cc2ccc(OC)cc2)C(=O)N[C@H](C)C(=O)N2CCCC[C@H]2C(=O)N(C)[C@@H](C(C)C)C(=O)N[C@@H](C(C)C)C(=O)N(C)[C@@H](CC(=O)O)C(=O)N(C)[C@@H]([C@@H](C)CC)C(=O)N1C | 25 (≈ 22.2 µM) | 100 (≈ 88.9 µM) | > 100 | > 100 | > 100 | > 100 | > 100 | > 100 |
| CC[C@H](C)[C@H]1C(=O)NCC(=O)N(C)[C@@H](C(C)C)C(=O)N[C@@H](Cc2ccc(OC)cc2)C(=O)N[C@@H](C)C(=O)N[C@@H](C)C(=O)N2CCCC[C@H]2C(=O)N(C)[C@@H](C(C)C)C(=O)N[C@@H](C(C)C)C(=O)N(C)[C@@H](CC(=O)O)C(=O)N(C)[C@@H]([C@@H](C)CC)C(=O)N1C | > 100 | > 100 | > 100 | > 100 | > 100 | > 100 | > 100 | > 100 |
| CC[C@@H](C)[C@H]1C(=O)NCC(=O)N(C)[C@@H](C(C)C)C(=O)N[C@@H](Cc2ccc(OCc3ccc(Br)cc3)cc2)C(=O)O[C@H](C)C(=O)N2CCCC[C@H]2C(=O)N(C)[C@@H](C(C)C)C(=O)N[C@@H](C(C)C)C(=O)N(C)[C@@H](CC(=O)O)C(=O)N(C)[C@@H]([C@@H](C)CC)C(=O)N1C | > 100 | > 100 | > 100 | > 100 | > 100 | > 100 | > 100 | > 100 |
| CC[C@@H](C)[C@H]1C(=O)NCC(=O)N(C)[C@@H](C(C)C)C(=O)N[C@@H](CC(=O)O)C(=O)O[C@H](C)C(=O)N2CCCC[C@H]2C(=O)N(C)[C@@H](C(C)C)C(=O)N[C@@H](C(C)C)C(=O)N(C)[C@@H](CC(=O)O)C(=O)N(C)[C@@H]([C@@H](C)CC)C(=O)N1C | 100 (≈ 94 µM) | > 100 | > 100 | > 100 | > 100 | > 100 | > 100 | > 100 |
| CC[C@@H](C)[C@H]1C(=O)NCC(=O)N(C)[C@@H](C(C)C)C(=O)N[C@@H](Cc2ccc(OC)cc2)C(=O)N[C@@H](C)C(=O)N2CCCC[C@H]2C(=O)N(C)[C@@H](C(C)C)C(=O)N[C@@H](C(C)C)C(=O)N(C)[C@@H](CC(=O)O)C(=O)N(C)[C@@H]([C@@H](C)CC)C(=O)N1C | 3.13 (≈ 2.78 µM) | 6.25 (≈ 5.55 µM) | 25 (≈ 22.2 µM) | 6.25 (≈ 5.55 µM) | 25 (≈ 22.2 µM) | 50 (≈ 44.4 µM) | 6.25 (≈ 5.55 µM) | 25 (≈ 22.2 µM) |
| CC[C@H](C)[C@H]1C(=O)NCC(=O)N(C)[C@@H](C(C)C)C(=O)N[C@@H](Cc2ccc(OC)cc2)C(=O)N[C@@H](C)C(=O)N[C@H](C)C(=O)N2CCCC[C@H]2C(=O)N(C)[C@@H](C(C)C)C(=O)N[C@@H](C(C)C)C(=O)N(C)[C@@H](CC(=O)OC(C)(C)C)C(=O)N(C)[C@@H]([C@@H](C)CC)C(=O)N1C | > 100 |  |  | > 100 | > 100 |  | > 100 |  |

More lines, now with the values ahead:

| MIC (Candida albicans [1]) [µg/mL] | MIC (Candida albicans [2]) [µg/mL] | MIC [3] [µg/mL] | MIC [4] [µg/mL] | MIC (Pichia kudriavzevii [5]) [µg/mL] | MIC (Pichia kudriavzevii [6]) [µg/mL] | MIC (Candida tropicalis [7]) [µg/mL] | MIC (Candida tropicalis [8]) [µg/mL] | Compound |
| --- | --- | --- | --- | --- | --- | --- | --- | --- |
| > 100 | > 100 | > 100 | > 100 | > 100 | > 100 | > 100 | > 100 | CC[C@@H](C)[C@H]1C(=O)NCC(=O)N(C)[C@@H](C(C)C)C(=O)N[C@@H](Cc2ccc(OC)cc2)C(=O)O[C@H](C)C(=O)N2CCCC[C@H]2C(=O)N(C)[C@@H](C(C)C)C(=O)N[C@@H](C(C)C)C(=O)N(C)[C@@H](CCCl)C(=O)N(C)[C@@H]([C@@H](C)CC)C(=O)N1C |
| 12.5 (≈ 10.8 µM) | 50 (≈ 43.3 µM) | > 100 | > 100 | > 100 | > 100 | 100 (≈ 86.6 µM) | > 100 | CC[C@@H](C)[C@H]1C(=O)NCC(=O)N(C)[C@@H](C(C)C)C(=O)N[C@@H](Cc2ccc(OC)cc2)C(=O)O[C@H](C)C(=O)N2CCCC[C@H]2C(=O)N(C)[C@@H](C(C)C)C(=O)N[C@@H](C(C)C)C(=O)N(C)[C@@H](CCOC(C)=O)C(=O)N(C)[C@@H]([C@@H](C)CC)C(=O)N1C |
| > 100 | > 100 | > 100 | > 100 | > 100 | > 100 | > 100 | > 100 | CC[C@@H](C)[C@H]1C(=O)NCC(=O)N(C)[C@@H](C(C)C)C(=O)N[C@@H](Cc2ccc(OC)cc2)C(=O)O[C@H](C)C(=O)N2CCCC[C@H]2C(=O)N(C)[C@@H](C(C)C)C(=O)N[C@@H](C(C)C)C(=O)N(C)[C@@H](CC(=O)NC[Si](C)(C)C)C(=O)N(C)[C@@H]([C@@H](C)CC)C(=O)N1C |
| 12.5 (≈ 10.7 µM) | 100 (≈ 85.4 µM) | > 100 | 25 (≈ 21.4 µM) | > 100 | > 100 | 25 (≈ 21.4 µM) | > 100 | CC[C@@H](C)[C@H]1C(=O)NCC(=O)N(C)[C@@H](C(C)C)C(=O)N[C@@H](Cc2ccc(OCC(=O)O)cc2)C(=O)O[C@H](C)C(=O)N2CCCC[C@H]2C(=O)N(C)[C@@H](C(C)C)C(=O)N[C@@H](C(C)C)C(=O)N(C)[C@@H](CC(=O)O)C(=O)N(C)[C@@H]([C@@H](C)CC)C(=O)N1C |
| > 100 | > 100 | > 100 | > 100 | > 100 | > 100 | > 100 | > 100 | CC[C@@H](C)[C@H]1C(=O)NCC(=O)N(C)[C@@H](C(C)C)C(=O)N[C@@H](Cc2ccc(OC)cc2)C(=O)O[C@H](C)C(=O)N2CCCC[C@H]2C(=O)N(C)[C@@H](C(C)C)C(=O)N[C@@H](C(C)C)C(=O)N(C)[C@@H](CCOC(=O)c2ccccc2C(=O)O)C(=O)N(C)[C@@H]([C@@H](C)CC)C(=O)N1C |
| > 100 | > 100 | > 100 | > 100 | > 100 | > 100 | > 100 | > 100 | CC[C@@H](C)[C@H]1C(=O)NCC(=O)N(C)[C@@H](C(C)C)C(=O)N[C@@H](Cc2ccc(OC)cc2)C(=O)O[C@H](C)C(=O)N2CCCC[C@H]2C(=O)N(C)[C@@H](C(C)C)C(=O)N[C@@H](C(C)C)C(=O)N(C)[C@@H](CCO)C(=O)N(C)[C@@H]([C@@H](C)CC)C(=O)N1C |
| > 100 | > 100 | > 100 | > 100 | > 100 | > 100 | > 100 | > 100 | CC[C@@H](C)[C@H]1C(=O)NCC(=O)N(C)[C@@H](C(C)C)C(=O)N[C@@H](Cc2ccc(OC)cc2)C(=O)O[C@H](C)C(=O)N2CCCC[C@H]2C(=O)N(C)[C@@H](C(C)C)C(=O)N[C@@H](C(C)C)C(=O)N(C)[C@@H](CCOC(=O)CCC(=O)O)C(=O)N(C)[C@@H]([C@@H](C)CC)C(=O)N1C |
| > 100 | > 100 | > 100 | > 100 | > 100 | > 100 | > 100 | > 100 | CC[C@@H](C)[C@H]1C(=O)NCC(=O)N(C)[C@@H](C(C)C)C(=O)N[C@@H](Cc2ccc(OC)cc2)C(=O)O[C@H](C)C(=O)N2CCCC[C@H]2C(=O)N(C)[C@@H](C(C)C)C(=O)N[C@@H](C(C)C)C(=O)N(C)[C@@H](CC(=O)N(CC)CC)C(=O)N(C)[C@@H]([C@@H](C)CC)C(=O)N1C |
| > 100 | > 100 | > 100 | > 100 | > 100 | > 100 | > 100 | > 100 | CC[C@@H](C)[C@H]1C(=O)NCC(=O)N(C)[C@@H](C(C)C)C(=O)N[C@@H](Cc2ccc(OC)cc2)C(=O)O[C@H](C)C(=O)N2CCCC[C@H]2C(=O)N(C)[C@@H](C(C)C)C(=O)N[C@@H](C(C)C)C(=O)N(C)[C@@H](CC(=O)OC(C)(C)C)C(=O)N(C)[C@@H]([C@@H](C)CC)C(=O)N1C |
| 3.13 (≈ 2.78 µM) | 12.5 (≈ 11.1 µM) | 100 (≈ 88.8 µM) | 12.5 (≈ 11.1 µM) | 25 (≈ 22.2 µM) | 50 (≈ 44.4 µM) | 6.25 (≈ 5.55 µM) | 25 (≈ 22.2 µM) | CC[C@@H](C)[C@H]1C(=O)NCC(=O)N(C)[C@@H](C(C)C)C(=O)N[C@@H](Cc2ccc(OC)cc2)C(=O)O[C@@H](C)C(=O)N2CCCC[C@H]2C(=O)N(C)[C@@H](C(C)C)C(=O)N[C@@H](C(C)C)C(=O)N(C)[C@@H](CC(=O)O)C(=O)N(C)[C@@H]([C@@H](C)CC)C(=O)N1C |

Reference: ChEMBL document CHEMBL1127799, “Derivatives of a novel cyclopeptolide. 1. Synthesis, antifungal activity, and structure-activity relationships” (1994)
